How the values were obtained:
Details in all cases: Homo sapiens
MT4 [1] = test: Protection of infected MT-4 cells from wtIIIB-HIV-1-induced cytopathogenicity; assay type: functional, cell-based
Procedure, shortened: (§1)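 MT-4 cells (1 × 10⁴/well, RPMI 1640 with 10% FCS, 37 °C, 5% CO₂) were infected with HIV-1 IIIB (H9/IIIB supernatant) at an inoculum causing complete cytopathicity by day 4, across graded compound concentrations. Viability was read by MTT, with cytotoxicity run in parallel on mock-infected cells. Concentration giving 50% protection reported as the mean of three experiments.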

C8166 [2] = test: Concentration required to reduce the amount of p24 by 90% in C8166 cells infected with an efavirenz-resistant strain EFVR; assay type: functional
Procedure, shortened: (§2)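 C8166 cells (1 × 10⁴/well) with serial compound dilutions (200 mM DMSO stock diluted in medium), infected with K103R/V179D/P225H virus selected from IIIB by passage in C8166 cells with efavirenz up to 2 μM (stock 3.0 × 10⁵ CCID₅₀/mL); 37 °C incubation; p24 measured by immunoenzymatic kit; value = concentration giving 90% p24 reduction.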

MT4 [3] = test: Compound concentration required to achieve 50% protection of infected MT-4 cells from K103N-Y181C strain was determined by the MTT method; assay type: functional, cell-based
Procedure, shortened: (§3)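 MT-4 cells (1 × 10⁴/well, RPMI 1640 + 10% FCS) exposed to serial compound dilutions (200 mM DMSO stock diluted in medium), infected with enough virus to give full cytopathicity by day 4; wt IIIB from H9/IIIB supernatant, Y181C and K103N–Y181C from NNRTI-selected passages.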

C8166 [4] = test: Concentration required to reduce the amount of p24 by 90% in wtIIIB-HIV-1-infected C8166 cells; assay type: functional
Procedure, shortened: (§4)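 Acute infection of C8166 cells (1 × 10⁴/well, RPMI 1640 with 10% FCS, 37 °C, 5% CO₂) by HIV-1 IIIB from persistently infected H9/IIIB supernatant, with a virus inoculum sized to cause complete cytopathicity at day 4, in the presence of serially diluted compound (DMSO stock diluted in medium). p24 antigen was measured by immunoenzymatic kit. Concentration giving 90% reduction of p24 reported.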

MT4 [5] = test: Concentration required to achieve 50% protection of infected MT-4 cells from K103N-Y181C; assay type: functional, cell-based; procedure, shortened: as §3
C8166 [6] = test: Compound concentration required to reduce the amount of p24 by 90% in C8166 cells infected with an efavirenz-resistant strain EFVR carrying mutations K103R, V179D, and P225H; assay type: functional; procedure, shortened: as §2
MT4 [7] = test: Concentration required to achieve 50% protection of infected MT-4 cells from Y181C-HIV-1 strain; assay type: functional, cell-based; procedure, shortened: as §3
MT4 [8] = test: Compound concentration required to achieve 50% protection of infected MT-4 cells from Y181C strain was determined by the MTT method; assay type: functional, cell-based; procedure, shortened: as §3
C8166 [9] = test: Compound concentration required to reduce the amount of p24 by 90% in wtIIIBinfected C8166 cells; assay type: functional; procedure, shortened: as §4
MT4 [10] = test: (§5) Concentration required for 50% protection of infected MT-4 cells from wtIIIB-HIV-1-induced cytopathogenicity was determined by the MTT method; assay type: functional, cell-based; procedure, shortened: as §1
MT4 [11] = test: as §5; assay type: functional, cell-based; procedure, shortened: as §3; remark: listed apart in the source

Row | SMILES | EC50 (MT4 [1]) | further results
1 | NNC(=O)C(=O)c1cc2ccccc2n1S(=O)(=O)c1ccccc1 | > 200000 nM | 
2 | NC(=O)c1[nH]c2ccc(Cl)cc2c1Sc1ccccc1 | 20 nM | 
3 | CCOC(=O)C(=O)c1cc2ccccc2n1S(=O)(=O)c1ccccc1[N+](=O)[O-] | 1800 nM | 
4 | CCOC(=O)c1c(C=O)n(S(=O)(=O)c2ccccc2)c2ccccc12 | > 32000 nM | 
5 | Cc1ccnc2c1NC(=O)c1cccnc1N2C1CC1 [NEVIRAPINE] |  | EC90 (C8166 [2]): > 30000 nM; EC50 (MT4 [3]): > 30000 nM; EC90 (C8166 [4]): 120 nM; EC50 (MT4 [5]): > 30000 nM; EC90 (C8166 [6]): > 30000 nM; EC50 (MT4 [7]): > 30000 nM; EC50 (MT4 [8]): > 30000 nM; EC90 (C8166 [9]): 120 nM
6 | O=[N+]([O-])c1ccc(Cl)cc1S(=O)(=O)n1ccc2ccccc21 |  | EC50 (MT4 [10]): 3980 nM
7 | Cc1cc(C)cc(S(=O)(=O)c2c(C(N)=O)[nH]c3ccc(Cl)cc23)c1 | 4 nM | 
8 | CCOC(=O)c1[nH]c2ccccc2c1S(=O)(=O)c1ccccc1 | 3700 nM | 
9 | O=C(NCCO)c1[nH]c2ccc(Cl)cc2c1Sc1ccccc1 |  | EC50 (MT4 [10]): 129 nM
10 | CC(C)(C)c1ccc(Sc2c(C(N)=O)[nH]c3ccc(Cl)cc23)cc1 | 8000 nM | 
11 | Cc1cc(C)cc(S(=O)(=O)c2c(C(N)=O)[nH]c3ccc(Br)cc23)c1 | 2 nM | 
12 | NC(=O)c1c(C=O)n(S(=O)(=O)c2ccccc2)c2ccccc12 | > 32000 nM | 
13 | CCOC(=O)c1[nH]c2ccc(Cl)cc2c1Sc1cc(Cl)ccc1N | 2500 nM | 
14 | Cc1cc(C)cc(Sc2c(C(N)=O)[nH]c3ccc(Cl)cc23)c1 | 6 nM | 
15 | Cc1cc(C)cc(S(=O)(=O)c2c(C(=O)NNCCO)[nH]c3ccc(Cl)cc23)c1 | 1 nM | EC50 (MT4 [11]): 1 nM; EC90 (C8166 [2]): 200 nM; EC50 (MT4 [3]): 10000 nM; EC90 (C8166 [4]): 6 nM; EC50 (MT4 [5]): 10000 nM; EC90 (C8166 [6]): 200 nM; EC50 (MT4 [7]): 30 nM; EC50 (MT4 [10]): 1 nM; EC50 (MT4 [8]): 30 nM; EC90 (C8166 [9]): 6 nM
16 | CCOC(=O)c1[nH]c2ccc(Cl)cc2c1S(=O)(=O)c1ccccc1N | > 200000 nM | 
17 | CCOC(=O)c1[nH]c2ccccc2c1Sc1ccccc1N | > 200000 nM | 
18 | NC(=O)c1[nH]c2ccc(Cl)cc2c1S(=O)(=O)c1c(Cl)cccc1Cl | 100 nM | 
19 | CC(C)c1ccc(Sc2c(C(N)=O)[nH]c3ccc(Cl)cc23)cc1 | 1900 nM | 
20 | CCOC(=O)C(=O)c1cc2ccccc2n1S(=O)(=O)c1cc(Cl)ccc1N | 1800 nM | 
21 | Cc1ccccc1Sc1c(C(N)=O)[nH]c2ccc(Cl)cc12 | 300 nM | 

Row | SMILES | EC50 (MT4 [1]) | further results
22 | CCOC(=O)c1[nH]c2ccccc2c1Sc1ccccc1 | 1400 nM | 
23 | Cc1cccc(S(=O)(=O)c2c(C(=O)NNCCO)[nH]c3ccc(Cl)cc23)c1 |  | EC50 (MT4 [10]): 10 nM
24 | NC(=O)c1[nH]c2ccccc2c1Sc1cc(Cl)ccc1N | 9000 nM | 
25 | O=Cc1cc2cc(Cl)ccc2n1S(=O)(=O)c1ccccc1 | > 75000 nM | 
26 | Cc1ccc(Sc2c(C(=O)NNCCO)[nH]c3ccc(Cl)cc23)c(C)c1 |  | EC50 (MT4 [10]): 2290 nM
27 | NC(=O)c1c(C=O)n(S(=O)(=O)c2ccccc2)c2ccc(Cl)cc12 | ≥ 200000 nM | 
28 | CCOC(=O)C(=O)c1cc2cc(Cl)ccc2n1S(=O)(=O)c1ccccc1 | > 200000 nM | 
29 | NC(=O)c1[nH]c2ccc(Cl)cc2c1S(=O)(=O)c1ccccc1 [L-737126] | 1 nM | EC90 (C8166 [2]): 900 nM; EC90 (C8166 [4]): 0.7 nM; EC50 (MT4 [5]): 8000 nM; EC50 (MT4 [7]): 20 nM
30 | CC(C)(C)c1ccc(S(=O)(=O)c2c(C(N)=O)[nH]c3ccc(Cl)cc23)cc1 | 130 nM | 
31 | CCOC(=O)C(=O)c1cc2ccccc2n1S(=O)(=O)c1ccc(Cl)cc1 | > 100000 nM | 
32 | NC(=O)c1[nH]c2ccc(Cl)cc2c1Sc1ccc(Cl)cc1 | 3100 nM | 
33 | CCOC(=O)c1[nH]c2ccc(Cl)cc2c1S(=O)(=O)c1cc(Cl)ccc1N | 1900 nM | 
34 | CC(C)OC(=O)c1c(C=O)n(S(=O)(=O)c2ccccc2)c2ccccc12 | > 54000 nM | 
35 | NC(=O)C(=O)c1cc2cc(Cl)ccc2n1S(=O)(=O)c1ccccc1 | 66600 nM | 
36 | Cc1ccc(S(=O)(=O)c2c(C(N)=O)[nH]c3ccc(Cl)cc23)cc1 | 3 nM | 
37 | NNC(=O)c1[nH]c2ccc(Cl)cc2c1Sc1ccccc1 | 550 nM | 
38 | Cc1ccccc1S(=O)(=O)c1c(C(N)=O)[nH]c2ccc(Cl)cc12 | 1 nM | 
39 | Cc1ccc(S(=O)(=O)c2c(C(=O)NCCO)[nH]c3ccc(Cl)cc23)c(C)c1 |  | EC50 (MT4 [10]): 10 nM
40 | NC(=O)c1[nH]c2ccccc2c1S(=O)(=O)c1ccccc1 | 180 nM | 
41 | CCOC(=O)C(=O)c1cc2cc(Cl)ccc2n1S(=O)(=O)c1ccc(C)cc1 | > 200000 nM | 

From ChEMBL document CHEMBL1145287, “Docking and 3-D QSAR studies on indolyl aryl sulfones. Binding mode exploration at the HIV-1 reverse transcriptase non-nucleoside binding site and design of highly active N-(2-hydroxyethyl)carboxamide and N-(2-hydroxyethyl)carbohydrazide derivatives” (J Med Chem, 2005)
